Data reported in paper PMC10245299 (Bioorganic & medicinal chemistry letters, 2022).
Where two headings read alike, the source gives them in different places.

What was measured:
K562 cells [1] = conditions: read-out: Toxicity IC50, control compounds; cited from earlier work
[2] = by 24 hours in plasma; cited from earlier work
[3] = Stability in 5 mg/mL K562 extract in lysis buffer; format: in vitro ADME; conditions: n=2
[4] = Stability in 50% plasma in phosphate buffered saline; format: in vitro ADME
K562 cells [5] = experiment: Direct toxicity against K562 cells; format: cell-based; conditions: Homo sapiens, K562, 72 h, read-out: Toxicity IC50
Procedure, shortened: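 Test compounds were applied directly to K562 cells, without T cells, to measure direct toxicity. n=3.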

SMILES | IC50 (K562 cells [1]) | IC50 (K562 cells [5]) | also measured
C/C(=C\CCP(=O)(OCOC(=O)C(C)(C)C)OCOC(=O)C(C)(C)C)CO [Compound 5] | > 100 µM |  | percent metabolized in plasma [2]: 95%; K562 extract (4 h, percent remaining) [3]: totally disappeared
CCOC(=O)CNP(=O)(CC/C=C(\C)CO)Oc1ccccc1 (centres unmarked) [Compound 6] | > 100 µM |  | 
C/C(=C\CCP(=O)(OCC(=O)OC(C)(C)C)Oc1ccccc1)CO (centres unmarked) [Compound 7] | > 100 µM |  | 
CCOC(=O)[C@H](C)NP(=O)(CCC=C(C)C)N[C@@H](C)C(=O)OCC [Compound 12] |  |  | remaining at 24 h [4]: ≥ 70%
CCOC(=O)CNP(=O)(CC/C=C(\C)CO)NCC(=O)OCC [Compound 16] |  | 10 to 100 µM | 
COC(=O)[C@@H](NP(=O)(CC/C=C(\C)CO)N[C@H](C(=O)OC)C(C)C)C(C)C [Compound 17] |  | 10 to 100 µM | 
